One compound from ChEMBL document CHEMBL4261642, “Design, synthesis, and ex vivo evaluation of a selective inhibitor for retinaldehyde dehydrogenase enzymes” (Bioorg Med Chem, 2018) can be followed below.

In test [1] the target is T1, Retinal dehydrogenase 2 (Gallus gallus) (UniProt O93344).
T1 sequence (whole entry): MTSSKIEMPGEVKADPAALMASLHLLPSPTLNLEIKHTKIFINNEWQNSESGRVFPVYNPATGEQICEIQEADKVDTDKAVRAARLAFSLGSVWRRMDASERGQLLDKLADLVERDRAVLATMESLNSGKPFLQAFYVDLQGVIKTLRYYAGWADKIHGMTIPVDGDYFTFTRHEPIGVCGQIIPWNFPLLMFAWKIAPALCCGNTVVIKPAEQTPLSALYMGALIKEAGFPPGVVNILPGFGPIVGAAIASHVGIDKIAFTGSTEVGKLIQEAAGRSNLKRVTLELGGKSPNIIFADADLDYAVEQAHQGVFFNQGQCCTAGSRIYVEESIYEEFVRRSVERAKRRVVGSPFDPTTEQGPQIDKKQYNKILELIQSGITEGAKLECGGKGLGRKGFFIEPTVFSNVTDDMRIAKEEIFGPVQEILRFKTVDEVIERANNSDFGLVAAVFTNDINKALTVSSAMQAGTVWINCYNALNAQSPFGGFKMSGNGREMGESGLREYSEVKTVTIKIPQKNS
The test can be described thus: Inhibition of N-terminal His6-tagged recombinant chick RALDH2 expressed in Escherichia coli BL21(DE3) cells at 25 nM using RAL as substrate assessed as remaining activity preincubated for 20 mins followed by compound washout by ultrafiltration and subsequent addition of substrate and measured after 30 mins in presence of NADH by fluorescence assay (reference value: 100.0 +/- 11.57%). In short, it runs like this: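 Chick RALDH2 (91 nM) pre-incubated 20 min with 0–50 nM inhibitor. Unbound inhibitor removed by ultrafiltration before adding 250 μM retinaldehyde and 4 mM NAD+, 30 min at 37°C. NADH measured fluorimetrically. Activity expressed as % of vehicle. Triplicates; one-way ANOVA with Bonferroni test.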

Test [2] has as its target T1, Retinal dehydrogenase 2 (Gallus gallus). The test can be described thus: Inhibition of N-terminal His6-tagged recombinant chick RALDH2 expressed in Escherichia coli BL21(DE3) cells up to 500 nM using RAL as substrate assessed as inactivation rate constant preincubated up to 40 mins followed by substrate addition and measured after 30 mins in presence of NADH by fluorescence assay. In short, it runs like this: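 Chick RALDH2 pre-incubated 10, 20 and 40 min with 0–500 nM inhibitor, then assayed with retinaldehyde/NAD+ by fluorimetric NADH. kobs taken from linear regression of log % activity remaining versus pre-incubation time. KI and kinact obtained by nonlinear regression of kobs versus inhibitor concentration.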

The species named for another test is Gallus gallus. The test can be described thus: Inhibition of N-terminal His6-tagged recombinant chick RALDH3 expressed in Escherichia coli BL21(DE3) cells at 500 nM using RAL as substrate assessed as Vmax preincubated for 20 mins followed by substrate addition and measured after 30 mins in presence of NADH by fluorescence assay (reference value: 107.3 +/- 15.97 pmol/microM/min).

Test [3] has as its target T1, Retinal dehydrogenase 2 (Gallus gallus). The test can be described thus: Inhibition of RALDH2 in choroidal cytosol fraction from control chick assessed as inhibition of ATRA synthesis at 0.1 to 6 uM pre-incubated for 20 mins followed by […] addition and measured after 30 mins by HPLC analysis.
The target is the same in test [4]. The test can be described thus: Inhibition of N-terminal His6-tagged recombinant chick RALDH2 expressed in Escherichia coli BL21(DE3) cells at 250 nM using RAL as substrate assessed as remaining activity preincubated for 5 mins followed by all-trans-retinaldehyde and substrate addition measured after 30 mins in presence of NAD+ by fluorescence assay. Put shortly: (§1)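 Chick RALDH2 (91 nM) pre-incubated with 250 nM inhibitor for 0–80 min at 37°C, alone or with 250 μM retinaldehyde or 250 μM NAD+. Reaction then started with the missing substrate and/or cofactor (250 μM retinaldehyde, 4 mM NAD), 30 min at 37°C. Fluorimetric NADH; % activity remaining. Triplicates.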

For test [5] the target is unchanged. The test can be described thus: Inhibition of RALDH2 in living intact choroid isolated from normal chick eyes assessed as inhibition of ATRA synthesis after 24 hrs in presence of retinaldehyde and NAD+.
For test [6] the target is unchanged. The test can be described thus: Inhibition of N-terminal His6-tagged recombinant chick RALDH2 expressed in Escherichia coli BL21(DE3) cells at 250 nM using RAL as substrate assessed as remaining activity incubated up to 80 mins in presence of all-trans-retinaldehyde folowed by substrate addition and measured after 30 mins in presence of NAD+ by fluorescence assay. Put shortly:
as §1

For test [7], the target named is T2, Aldehyde dehydrogenase 1A1 (Gallus gallus, UniProt P27463).
T2 sequence (P27463 whole entry): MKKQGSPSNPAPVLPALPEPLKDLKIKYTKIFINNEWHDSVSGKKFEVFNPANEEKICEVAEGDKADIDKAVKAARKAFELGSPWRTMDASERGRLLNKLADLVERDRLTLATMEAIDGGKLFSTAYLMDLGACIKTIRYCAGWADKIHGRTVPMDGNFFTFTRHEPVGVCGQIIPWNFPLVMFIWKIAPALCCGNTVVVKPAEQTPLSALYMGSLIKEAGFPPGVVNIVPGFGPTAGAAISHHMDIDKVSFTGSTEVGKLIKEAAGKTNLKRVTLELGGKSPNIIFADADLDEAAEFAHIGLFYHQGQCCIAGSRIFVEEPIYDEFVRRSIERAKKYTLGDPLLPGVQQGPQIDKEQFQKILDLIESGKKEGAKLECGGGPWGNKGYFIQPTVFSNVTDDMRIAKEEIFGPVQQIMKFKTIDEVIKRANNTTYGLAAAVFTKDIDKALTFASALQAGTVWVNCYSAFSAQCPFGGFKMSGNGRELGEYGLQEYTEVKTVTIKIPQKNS
The test can be described thus: Inhibition of N-terminal His6-tagged recombinant chick RALDH1 expressed in Escherichia coli BL21(DE3) cells using RAL as substrate preincubated for 20 mins followed by substrate addition and measured after 30 mins in presence of NADH by fluorescence assay. Put shortly:
(§2)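 Purified His-tagged recombinant enzyme in dialysis buffer with 2 mM DTT. Amounts were chick RALDH1 2 μg (0.358 μM), chick RALDH2 0.5 μg (0.091 μM), chick RALDH3 2 μg (0.355 μM) and human RALDH2 1 μg (0.176 μM). Enzyme pre-incubated 20 min at 37°C with 0–10 μM inhibitor in DMSO. Reaction started with final 4 mM NAD+ in pyrophosphate pH 8.2 buffer plus 250 μM retinaldehyde, 30 min at 37°C. NADH read fluorimetrically (Ex/Em 540/590) against a standard curve. Triplicates, 3–5 experiments.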

Test [8] in a line: Inhibition of N-terminal His6-tagged recombinant chick RALDH3 expressed in Escherichia coli BL21(DE3) cells using RAL as substrate preincubated for 20 mins followed by substrate addition and measured after 30 mins in presence of NADH by fluorescence assay. Set-up: species or system Gallus gallus. Put shortly:
as §2

Active and inactive are the calls of the source. No cut-off for these calls is given here.

One may read the inhibition as the relative decrease from the control value, in per cent. A word on the IC50: it is the concentration that inhibits the measured activity by half. `CC1=C(/C=C/C(C)=C/C=C/C(C)=C/C(=O)C(Cl)Cl)C(C)(C)CCC1`: the Activity was determined as 33% in [1] and 39.2% in [4]. Also, the Kinact in test [2] is 0.0159 min⁻¹. The Vmax in the test listed under Gallus gallus came out at 21.6 pmol/µM/min. Also, the inhibition in test [3] is 92 to 99%. In addition, in test [5], the inhibition entry is “inactive”. Also, the inhibition entry in test [6] was “Active”. Besides, the figures for the half-inhibitory concentration (IC50) in [7] and in test [8] were 435 nM and 161 nM, respectively.
